According to ChEMBL document CHEMBL1130079, “Non-peptide RGD surrogates which mimic a Gly-Asp beta-turn: potent antagonists of platelet glycoprotein IIb-IIIa” (J Med Chem, 1997):

How the values were obtained:
Homo sapiens = species on record: Homo sapiens; test: Ability to block Glycoprotein IIb-IIIa was measured by inhibiting ADP induced human platelet aggregation (5 uM); assay type: functional
[1] = target: Integrin alpha-IIb/beta-3 (Homo sapiens, UniProt P05106+P08514); test: Concentration required to reduce binding of fibrinogen to purified Fibrinogen Receptor by 50% using ELISA; assay type: protein-complex assay
Sequence of Integrin alpha-IIb/beta-3 (P05106 27-788 limits assumed): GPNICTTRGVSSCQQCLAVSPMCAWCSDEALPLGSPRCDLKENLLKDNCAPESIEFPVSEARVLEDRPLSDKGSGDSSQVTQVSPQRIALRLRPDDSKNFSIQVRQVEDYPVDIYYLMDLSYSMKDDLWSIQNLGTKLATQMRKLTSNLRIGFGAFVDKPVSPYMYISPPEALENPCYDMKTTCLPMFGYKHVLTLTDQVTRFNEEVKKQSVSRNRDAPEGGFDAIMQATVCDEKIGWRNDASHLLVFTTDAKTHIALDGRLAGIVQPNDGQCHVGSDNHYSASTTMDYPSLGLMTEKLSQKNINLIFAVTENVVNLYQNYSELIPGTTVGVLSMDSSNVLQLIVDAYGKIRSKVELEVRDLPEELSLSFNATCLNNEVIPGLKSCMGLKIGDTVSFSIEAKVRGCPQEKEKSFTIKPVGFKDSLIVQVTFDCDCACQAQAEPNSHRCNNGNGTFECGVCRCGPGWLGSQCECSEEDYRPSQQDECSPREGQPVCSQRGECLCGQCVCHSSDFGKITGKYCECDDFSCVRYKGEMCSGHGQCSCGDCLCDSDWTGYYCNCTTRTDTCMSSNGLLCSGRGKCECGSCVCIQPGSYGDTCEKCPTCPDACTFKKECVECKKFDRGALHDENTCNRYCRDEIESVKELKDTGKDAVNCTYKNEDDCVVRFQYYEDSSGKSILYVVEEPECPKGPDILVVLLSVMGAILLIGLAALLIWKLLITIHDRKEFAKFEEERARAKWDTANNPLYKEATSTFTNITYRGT
Sequence of Integrin alpha-IIb/beta-3 (P08514 32-887 limits assumed): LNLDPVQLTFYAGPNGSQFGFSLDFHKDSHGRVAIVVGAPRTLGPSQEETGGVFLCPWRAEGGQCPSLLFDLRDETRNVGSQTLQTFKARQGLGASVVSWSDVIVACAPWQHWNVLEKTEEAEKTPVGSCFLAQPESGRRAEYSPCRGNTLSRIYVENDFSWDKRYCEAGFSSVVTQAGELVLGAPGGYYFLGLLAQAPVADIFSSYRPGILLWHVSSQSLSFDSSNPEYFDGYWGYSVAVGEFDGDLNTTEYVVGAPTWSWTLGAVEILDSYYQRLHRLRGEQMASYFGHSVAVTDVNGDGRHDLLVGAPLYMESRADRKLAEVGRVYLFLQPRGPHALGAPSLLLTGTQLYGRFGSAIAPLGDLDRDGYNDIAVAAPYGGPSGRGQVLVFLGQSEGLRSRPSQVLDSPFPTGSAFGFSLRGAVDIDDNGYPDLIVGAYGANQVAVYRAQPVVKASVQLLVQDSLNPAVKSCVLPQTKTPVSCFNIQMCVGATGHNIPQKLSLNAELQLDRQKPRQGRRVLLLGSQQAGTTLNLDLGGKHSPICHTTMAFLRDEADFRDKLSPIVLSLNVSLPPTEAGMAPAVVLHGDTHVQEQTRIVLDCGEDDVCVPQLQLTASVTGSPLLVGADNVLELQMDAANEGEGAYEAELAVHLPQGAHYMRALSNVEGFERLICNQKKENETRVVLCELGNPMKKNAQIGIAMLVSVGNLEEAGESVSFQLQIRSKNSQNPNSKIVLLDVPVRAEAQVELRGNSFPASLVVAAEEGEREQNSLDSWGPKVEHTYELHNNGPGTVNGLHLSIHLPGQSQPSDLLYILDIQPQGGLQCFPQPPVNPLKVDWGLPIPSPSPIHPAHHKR
Sequence of Integrin alpha-IIb/beta-3 (P08514 891-1039 limits assumed): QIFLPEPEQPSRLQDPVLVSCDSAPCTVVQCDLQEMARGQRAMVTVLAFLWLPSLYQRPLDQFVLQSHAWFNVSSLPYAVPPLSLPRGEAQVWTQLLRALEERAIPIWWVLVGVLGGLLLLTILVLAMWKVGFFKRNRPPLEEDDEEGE
In short: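 ELISA of fibrinogen binding to immobilized purified human platelet GPIIb-IIIa; biotinylated fibrinogen detected with alkaline phosphatase-labeled goat antibiotin and p-nitrophenol phosphate substrate; IC50 as inhibition of fibrinogen binding.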

Structure (SMILES)	IC50 (Homo sapiens)	IC50 [1]
N=C(N)c1ccc(NC(=O)c2ccc3c(c2)CCN(CC(=O)O)C3=O)cc1	0.56 µM	0.076 µM
N=C(N)NCCCOc1ccc2c(c1)CCN(CC(=O)O)C2=O		44 µM
O=C(O)CN1CCc2cc(OCC3CCNCC3)ccc2C1=O		55 µM
N=C(N)NCc1cccc(COc2ccc3c(c2)CCN(CC(=O)O)C3=O)c1		14 µM
N=C(N)c1ccc(C(=O)Nc2ccc3c(c2)CCN(CC(=O)O)C3=O)cc1	0.09 µM	0.003 µM
O=C(O)CN1CCc2cc(OCCC3CCNCC3)ccc2C1=O		11 µM
NCCCOc1ccc2c(c1)CCN(CC(=O)O)C2=O		48 µM
N=C(N)NCCCCOc1ccc2c(c1)C(=O)N(CC(=O)O)CC2		46 µM
NCCCCOc1ccc2c(c1)CCN(CC(=O)O)C2=O		18 µM
N=C(N)NCCCCOc1ccc2c(c1)CCN(CC(=O)O)C2=O		10 µM
NCCCCCOc1ccc2c(c1)CCN(CC(=O)O)C2=O		28 µM
NCCCCCCOc1ccc2c(c1)CCN(CC(=O)O)C2=O		19 µM
N=C(N)NCCCCCCOc1ccc2c(c1)CCN(CC(=O)O)C2=O		12 µM
N=C(N)NCCCOc1ccc2c(c1)C(=O)N(CC(=O)O)CC2		< 100 µM
O=C(O)CN1CCc2cc(OCCCCC3CCNCC3)ccc2C1=O	9.8 µM	1.8 µM
O=C(O)CN1CCc2cc(OCCCC3CCNCC3)ccc2C1=O		6 µM

Results, then the compound that gave them:

IC50 (Homo sapiens)	IC50 [1]	Structure (SMILES)
	4 µM	N=C(N)c1ccc(COc2ccc3c(c2)C(=O)N(CC(=O)O)CC3)cc1
	4 µM	N=C(N)NCc1ccc(COc2ccc3c(c2)CCN(CC(=O)O)C3=O)cc1
5.7 µM	0.29 µM	N=C(N)c1ccc(/C=C\c2ccc3c(c2)CCN(CC(=O)O)C3=O)cc1
30 µM		N=C(N)c1ccc(COc2ccc3c(c2)CCN(CC(=O)O)C3=O)cc1
	12 µM	NCc1ccc(COc2ccc3c(c2)CCN(CC(=O)O)C3=O)cc1
	6 µM	N=C(N)c1ccc(CCOc2ccc3c(c2)CCN(CC(=O)O)C3=O)cc1
1.2 µM		N=C(N)c1ccc(CCc2ccc3c(c2)CCN(CC(=O)O)C3=O)cc1
0.34 µM	0.048 µM	N=C(N)c1ccc(/C=C/c2ccc3c(c2)CCN(CC(=O)O)C3=O)cc1
	77 µM	NCc1cccc(COc2ccc3c(c2)CCN(CC(=O)O)C3=O)c1
0.52 µM	0.033 µM	N=C(N)c1ccc(C#Cc2ccc3c(c2)CCN(CC(=O)O)C3=O)cc1
